The results in this text go back to ChEMBL document CHEMBL1124291, “New actinomycin D analogues as superior chemotherapeutic agents against primary and advanced colon tumors and colon xenografts in nude mice” (J Med Chem, 1988).

A word on the ILS: it is the gain in survival time of treated over control animals, in per cent. Low values mean a small benefit in survival, high ones a large benefit in survival.

The test system of assay [1] is B16. The experiment in a line: In vivo antitumor activity against B16 melanoma cells at a optimal dose 300 ug/Kg /inj measured as %ILS (%increase life span). It counts as functional. The following applies: Mus musculus. In short, it runs like this:
(§1)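 BDF1 mice in groups of nine were implanted ip on day 0 with 0.2 mL of 1:5 (w/v) B16 melanoma brei; drugs were given ip. Survival is reported as median survival time in days with range, and as %ILS, with survivors counted on day 65 out of total injected.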

The subject of assay [2] is B16. Description: In vivo antitumor activity against B16 melanoma cells at dose 300 ug/Kg /inj measured as Mean survival time (MST). In kind it is functional, Mus musculus. An outline of the steps:
as §1

For assay [3], the system named is P388. Description: Antitumor activity against P388/S (AMD sensitive) in male BDF1 mice measured as optimal dose at dose 1.0-5.0 mg/Kg/inj, ip.
Assay [4] deals with P388. Description: Antitumor activity against P388/ADR (adriamycin resistant), in male BDF1 mice measured as optimal dose at dose 1.0-5.0 mg/Kg/inj, ip.

The compound `Cc1nc2c(C(=O)N[C@@H]3C(=O)N[C@H](C(C)C)C(=O)N4CCC[C@H]4C(=O)N(C)CC(=O)N(C)[C@@H](C(C)C)C(=O)O[C@@H]3C)c3nc4c(C(=O)N[C@@H]5C(=O)N[C@H](C(C)C)C(=O)N6CCC[C@H]6C(=O)N(C)CC(=O)N(C)[C@@H](C(C)C)C(=O)O[C@@H]5C)c(N)c(=O)c(C)c-4oc3c(C)c2o1` showed an ILS at 0.3 mg/kg with B16 [1] of 124%. Moreover, in the assay on B16 [2], the MST was 65.
Take `CO[C@@]12[C@H](COC(N)=O)C3=C(C(=O)C(C)=C(N)C3=O)N1C[C@@H]1N[C@@H]12` [MITOMYCIN]: the optimal dose in the assay on P388 [3] and in the assay on P388 [4] was 3 mg/kg in each case.
